{"source": "ChEMBL document CHEMBL3400013", "about": "“Synthesis and biological activity evaluation of hydrazone derivatives based on a Tröger's base skeleton” (Bioorg Med Chem, 2015)", "note": "pIC50: −log10 of the molar value. The source made the active and inactive calls. No cut-off for these calls is given here."}
{"test_system": "MRC5", "test": "Cytostatic activity against human MRC5 cells after 72 hrs by MTT assay", "assay_type": "ADME, cell-based", "settings": "MRC5, 72 h", "summary_of_the_method": "(§1)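 Cells were seeded at 25,000–30,000 per well and pre-incubated for 24 h at 37°C in 5% CO2. Four-fold compound dilutions were added in duplicate and incubated for 72 h. MTT was added for 1–4 h, and formazan was dissolved in 10% aq SDS (pH 5.5) overnight at 37°C. OD was read at 540 nm. IC50 came from dose-response curves, mean ± SD of eight independent experiments.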"}
{"smiles": "O=C(N/N=C/c1cc(Cl)ccc1O)c1ccc2c3c(ccc2c1)N1Cc2c(ccc4cc(C(=O)N/N=C/c5cc(Cl)ccc5O)ccc24)N(C3)C1", "pIC50": "< 4.00"}
{"test_system": "Candida tropicalis", "test": "Antifungal activity against Candida tropicalis up to 200 uM after 24 to 48 hrs by broth microdilution method", "assay_type": "functional, organism-based", "settings": "not given"}
{"smiles": "O=C(N/N=C/c1cc(Cl)ccc1O)c1ccc2c3c(ccc2c1)N1Cc2c(ccc4cc(C(=O)N/N=C/c5cc(Cl)ccc5O)ccc24)N(C3)C1", "Activity": "inactive"}
{"test_system": "not listed separately", "test": "Metal chelating activity of the compound assessed as formation of Mg2+ complex by UV-vis spectrometry", "assay_type": "physicochemical", "settings": "not given"}
{"smiles": "O=C(N/N=C/c1cc(Cl)ccc1O)c1ccc2c3c(ccc2c1)N1Cc2c(ccc4cc(C(=O)N/N=C/c5cc(Cl)ccc5O)ccc24)N(C3)C1", "Activity": "Not Active"}
{"test_system": "Pichia kudriavzevii", "test": "Antifungal activity against Candida crusei up to 200 uM after 24 to 48 hrs by broth microdilution method", "assay_type": "functional, organism-based", "settings": "not given"}
{"smiles": "O=C(N/N=C/c1cc(Cl)ccc1O)c1ccc2c3c(ccc2c1)N1Cc2c(ccc4cc(C(=O)N/N=C/c5cc(Cl)ccc5O)ccc24)N(C3)C1", "Activity": "inactive"}
{"test_system": "not listed separately", "test": "Cytostatic activity against human p53-/- HCT116 cells after 72 hrs by MTT assay", "assay_type": "functional, cell-based", "settings": "HCT-116, 72 h", "summary_of_the_method": "as §1"}
{"smiles": "O=C(N/N=C/c1cc(Cl)ccc1O)c1ccc2c3c(ccc2c1)N1Cc2c(ccc4cc(C(=O)N/N=C/c5cc(Cl)ccc5O)ccc24)N(C3)C1", "pIC50": "< 4.00"}
{"test_system": "Pseudomonas aeruginosa", "test": "Antimicrobial activity against Pseudomonas aeruginosa CCM 395 up to 200 uM after 24 to 48 hrs by broth microdilution method", "assay_type": "functional, organism-based", "settings": "not given"}
{"smiles": "O=C(N/N=C/c1cc(Cl)ccc1O)c1ccc2c3c(ccc2c1)N1Cc2c(ccc4cc(C(=O)N/N=C/c5cc(Cl)ccc5O)ccc24)N(C3)C1", "Activity": "inactive"}
{"test_system": "Staphylococcus aureus", "test": "Antimicrobial activity against Staphylococcus aureus CCM 3953 up to 200 uM after 24 to 48 hrs by broth microdilution method", "assay_type": "functional, organism-based", "settings": "not given"}
{"smiles": "O=C(N/N=C/c1cc(Cl)ccc1O)c1ccc2c3c(ccc2c1)N1Cc2c(ccc4cc(C(=O)N/N=C/c5cc(Cl)ccc5O)ccc24)N(C3)C1", "Activity": "inactive"}
{"test_system": "Staphylococcus haemolyticus", "test": "Antimicrobial activity against methicillin-resistant Staphylococcus haemolyticus A1/16568 up to 200 uM after 24 to 48 hrs by broth microdilution method", "assay_type": "functional, organism-based", "settings": "not given"}
{"smiles": "O=C(N/N=C/c1cc(Cl)ccc1O)c1ccc2c3c(ccc2c1)N1Cc2c(ccc4cc(C(=O)N/N=C/c5cc(Cl)ccc5O)ccc24)N(C3)C1", "Activity": "inactive"}
{"test_system": "Nucleic Acid", "test": "Binding affinity to DNA (unknown origin) assessed as DNA intercalation by UV-visible spectrophotometry in presence of Ni2+", "assay_type": "nucleic-acid assay", "settings": "not given"}
{"smiles": "O=C(N/N=C/c1cc(Cl)ccc1O)c1ccc2c3c(ccc2c1)N1Cc2c(ccc4cc(C(=O)N/N=C/c5cc(Cl)ccc5O)ccc24)N(C3)C1", "Activity": "Active"}
{"test_system": "BJ", "test": "Selectivity index, ratio of IC50 for human BJ cells to IC50 for human K562-TAX cells", "assay_type": "functional", "settings": "not given"}
{"smiles": "O=C(N/N=C/c1cc(Cl)ccc1O)c1ccc2c3c(ccc2c1)N1Cc2c(ccc4cc(C(=O)N/N=C/c5cc(Cl)ccc5O)ccc24)N(C3)C1", "Ratio IC50": 1}
{"test_system": "BJ", "test": "Selectivity index, ratio of IC50 for human BJ cells to IC50 for human p53-/- HCT116 cells", "assay_type": "functional", "settings": "not given"}
{"smiles": "O=C(N/N=C/c1cc(Cl)ccc1O)c1ccc2c3c(ccc2c1)N1Cc2c(ccc4cc(C(=O)N/N=C/c5cc(Cl)ccc5O)ccc24)N(C3)C1", "Ratio IC50": 1}
{"test_system": "not listed separately", "test": "Cytostatic activity against human K562-TAX cells after 72 hrs by MTT assay", "assay_type": "functional, cell-based", "settings": "not given", "summary_of_the_method": "as §1"}
{"smiles": "O=C(N/N=C/c1cc(Cl)ccc1O)c1ccc2c3c(ccc2c1)N1Cc2c(ccc4cc(C(=O)N/N=C/c5cc(Cl)ccc5O)ccc24)N(C3)C1", "pIC50": "< 4.00"}
{"test_system": "BJ", "test": "Selectivity index, ratio of IC50 for human BJ cells to IC50 for human CEM-DNR cells", "assay_type": "functional", "settings": "not given"}
{"smiles": "O=C(N/N=C/c1cc(Cl)ccc1O)c1ccc2c3c(ccc2c1)N1Cc2c(ccc4cc(C(=O)N/N=C/c5cc(Cl)ccc5O)ccc24)N(C3)C1", "Ratio IC50": 1}
{"test_system": "Enterococcus faecalis", "test": "Antimicrobial activity against Enterococcus faecalis CCM 4224 up to 200 uM after 24 to 48 hrs by broth microdilution method", "assay_type": "functional, organism-based", "settings": "not given"}
{"smiles": "O=C(N/N=C/c1cc(Cl)ccc1O)c1ccc2c3c(ccc2c1)N1Cc2c(ccc4cc(C(=O)N/N=C/c5cc(Cl)ccc5O)ccc24)N(C3)C1", "Activity": "inactive"}
{"test_system": "A549", "test": "Selectivity index, ratio of IC50 for human MRC5 cells to IC50 for human A549 cells", "assay_type": "functional", "settings": "not given"}
{"smiles": "O=C(N/N=C/c1cc(Cl)ccc1O)c1ccc2c3c(ccc2c1)N1Cc2c(ccc4cc(C(=O)N/N=C/c5cc(Cl)ccc5O)ccc24)N(C3)C1", "Ratio IC50": 1}
{"test_system": "not listed separately", "test": "Metal chelating activity of the compound assessed as formation of Cu2+ complex by UV-vis spectrometry", "assay_type": "physicochemical", "settings": "not given"}
{"smiles": "O=C(N/N=C/c1cc(Cl)ccc1O)c1ccc2c3c(ccc2c1)N1Cc2c(ccc4cc(C(=O)N/N=C/c5cc(Cl)ccc5O)ccc24)N(C3)C1", "Activity": "Active"}
{"test_system": "Nucleic Acid", "test": "Binding affinity to DNA (unknown origin) assessed as DNA intercalation by UV-visible spectrophotometry", "assay_type": "nucleic-acid assay", "settings": "not given"}
{"smiles": "O=C(N/N=C/c1cc(Cl)ccc1O)c1ccc2c3c(ccc2c1)N1Cc2c(ccc4cc(C(=O)N/N=C/c5cc(Cl)ccc5O)ccc24)N(C3)C1", "Activity": "inactive"}
{"test_system": "not listed separately", "test": "Cytostatic activity against human CEM-DNR cells after 72 hrs by MTT assay", "assay_type": "functional, cell-based", "settings": "not given", "summary_of_the_method": "as §1"}
{"smiles": "O=C(N/N=C/c1cc(Cl)ccc1O)c1ccc2c3c(ccc2c1)N1Cc2c(ccc4cc(C(=O)N/N=C/c5cc(Cl)ccc5O)ccc24)N(C3)C1", "pIC50": "< 4.00"}
{"test_system": "Nucleic Acid", "test": "Binding affinity to DNA (unknown origin) assessed as DNA intercalation by UV-visible spectrophotometry in presence of Co2+", "assay_type": "nucleic-acid assay", "settings": "not given"}
{"smiles": "O=C(N/N=C/c1cc(Cl)ccc1O)c1ccc2c3c(ccc2c1)N1Cc2c(ccc4cc(C(=O)N/N=C/c5cc(Cl)ccc5O)ccc24)N(C3)C1", "Activity": "Active"}
{"test_system": "CCRF-CEM", "test": "Cytostatic activity against human CCRF-CEM cells after 72 hrs by MTT assay", "assay_type": "functional, cell-based", "settings": "not given", "summary_of_the_method": "as §1"}
{"smiles": "O=C(N/N=C/c1cc(Cl)ccc1O)c1ccc2c3c(ccc2c1)N1Cc2c(ccc4cc(C(=O)N/N=C/c5cc(Cl)ccc5O)ccc24)N(C3)C1", "pIC50": 4.38}
{"test_system": "not listed separately", "test": "Metal chelating activity of the compound assessed as formation of Fe2+ complex by UV-vis spectrometry", "assay_type": "physicochemical", "settings": "not given"}
{"smiles": "O=C(N/N=C/c1cc(Cl)ccc1O)c1ccc2c3c(ccc2c1)N1Cc2c(ccc4cc(C(=O)N/N=C/c5cc(Cl)ccc5O)ccc24)N(C3)C1", "Activity": "Not Active"}
{"test_system": "not listed separately", "test": "Metal chelating activity of the compound assessed as formation of Co2+ complex by UV-vis spectrometry", "assay_type": "physicochemical", "settings": "not given"}
{"smiles": "O=C(N/N=C/c1cc(Cl)ccc1O)c1ccc2c3c(ccc2c1)N1Cc2c(ccc4cc(C(=O)N/N=C/c5cc(Cl)ccc5O)ccc24)N(C3)C1", "Activity": "Active"}
{"test_system": "A549", "test": "Selectivity index, ratio of IC50 for human BJ cells to IC50 for human A549 cells", "assay_type": "functional", "settings": "not given"}
{"smiles": "O=C(N/N=C/c1cc(Cl)ccc1O)c1ccc2c3c(ccc2c1)N1Cc2c(ccc4cc(C(=O)N/N=C/c5cc(Cl)ccc5O)ccc24)N(C3)C1", "Ratio IC50": 1}
{"test_system": "BJ", "test": "Cytostatic activity against human BJ cells after 72 hrs by MTT assay", "assay_type": "ADME, cell-based", "settings": "not given", "summary_of_the_method": "as §1"}
{"smiles": "O=C(N/N=C/c1cc(Cl)ccc1O)c1ccc2c3c(ccc2c1)N1Cc2c(ccc4cc(C(=O)N/N=C/c5cc(Cl)ccc5O)ccc24)N(C3)C1", "pIC50": "< 4.00"}
{"test_system": "MRC5", "test": "Selectivity index, ratio of IC50 for human MRC5 cells to IC50 for human K562-TAX cells", "assay_type": "functional", "settings": "not given"}
{"smiles": "O=C(N/N=C/c1cc(Cl)ccc1O)c1ccc2c3c(ccc2c1)N1Cc2c(ccc4cc(C(=O)N/N=C/c5cc(Cl)ccc5O)ccc24)N(C3)C1", "Ratio IC50": 1}
